ChEMBL document CHEMBL3272284, “Drugs derived from cannabinoids. 6. Synthesis of cyclic analogues of dimethylheptylpyran” (1976)
Calls of active or inactive are those of the source. The calls are words filed in the database; no cut-off is given here.

Tests used:
Rattus norvegicus [1] = experiment: Antihypertensive activity in rat assessed as reduction of blood pressure at 10 mg/kg, po after 24 hrs; format: functional; design: scale not given: the % may be the effect or the level left
How it was run: (§1)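 Cardiovascular screen in hypertensive rats. Compounds were given orally and blood pressure was measured after dosing, with readings taken at 3 h and over 24 h. Activity is expressed as percent decrease in blood pressure.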

Rattus norvegicus [2] = experiment: Antihypertensive activity in rat assessed as reduction of blood pressure at 0.1 mg/kg, po; format: functional; design: scale not given: the % may be the effect or the level left; how it was run: as §1
Mus musculus [3] = experiment: Central nervous system activity in mouse assessed as fighting at 10 mg/kg, po; format: functional, organism-based; design: dose 10 mg/kg
Mus musculus [4] = experiment: […] activity in mouse assessed as protection against audiogenic seizure up to 30 mg/kg, po; format: functional, organism-based; design: dose 30 mg/kg
Rattus norvegicus [5] = experiment: Antihypertensive activity in rat assessed as reduction of blood pressure at 10 mg/kg, po after 3 hrs; format: functional; design: scale not given: the % may be the effect or the level left; how it was run: as §1
Rattus norvegicus [6] = experiment: Antidepressant activity in rat assessed as motor activity at 5 mg/kg, po; format: functional, organism-based; design: dose 5 mg/kg
Rattus norvegicus [7] = experiment: Antihypertensive activity in po dosed rat assessed as reduction of blood pressure; format: functional, organism-based; how it was run: as §1

SMILES | Activity (Rattus norvegicus [1]) [%] | Activity (Rattus norvegicus [2]) [%] | Activity (Mus musculus [3]) | Activity (Mus musculus [4]) | Activity (Rattus norvegicus [5]) [%] | Activity (Rattus norvegicus [6]) | Activity (Rattus norvegicus [7])
CCCCCC(C)C(C)c1cc(O)c2c(c1)OC(C)(C)C1=C2CC(C)CC1 (stereo not given) | 38 | 8 | – | – | – | – | –
CCCCCC1Cc2c(cc(O)c3c2OC(C)(C)C2=C3CC(C)CC2)C1C (stereo not given) | – | – | inactive | inactive | 6 | inactive | –
CCCCCC1Cc2c(cc3c(c2O)C2=C(CCC(C)C2)C(C)(C)O3)C1C (stereo not given) | – | – | inactive | inactive | – | inactive | inactive
